Measured values: ChEMBL document CHEMBL4680229, “Design, synthesis and bioactivity study of N-salicyloyl tryptamine derivatives as multifunctional agents for the treatment of neuroinflammation” (Eur J Med Chem, 2020)
Activity calls are given as the source filed them. The calls are words filed in the database; no cut-off is given here.

How the values were obtained:
BV-2 [1] = test: Antiinflammatory activity against LPS-induced mouse BV-2 cells assessed as increase in IL-10 production at 40 uM after 24 hrs by ELISA; assay type: functional, cell-based
Summary of the method: (§1)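 BV2 cells at 5×10^5 cells/mL stimulated with LPS 1 μg/mL; compound at 10, 20 or 40 μM final for 24 h, DMSO in blanks. Supernatant TNF-α and IL-10 measured by sandwich ELISA and PGE2 by competitive ELISA, OD at 450 nm; at least three independent experiments.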

C6 [2] = test: Antiinflammatory activity against LPS-induced rat C6 cells assessed as decrease in INOS protein expression at 40 uM after 24 hrs by Western blot analysis relative to control; assay type: functional; design: scale not given: the % may be the effect or the level left
Summary of the method: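 C6 cells; LPS 10 μg/mL plus compound at 10, 20 or 40 μM for 24 h. Lysates with RIPA/PMSF, 30 μg protein on 8% SDS-PAGE, iNOS immunoblot and densitometry; at least three independent experiments.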

Mus musculus [3] = test: Antiinflammatory activity against LPS-induced hippocampal neuroinflammatory Kunming mouse model assessed as reduction in iba-1 level in hippocampus at 50 mg/kg, ip administered bid for 6 days by DAPI staining based microscopic method; assay type: functional, organism-based; conditions: time 6.0 day
Mus musculus [4] = test: Antiinflammatory activity against LPS-induced hippocampal neuroinflammatory Kunming mouse model assessed as reduction in iba-1 level in hippocampus at 50 mg/kg, ip administered bid for 6 days by Western blot analysis; assay type: functional, organism-based; conditions: time 6.0 day
[5] = Toxicity in Kunming mouse assessed as changes in heart at 1000 mg/kg, po after 14 days; assay type: organism-based; conditions: in vivo, 336 h, time 14 day
Summary of the method: (§2)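 Mice, five male and five female, given a single oral dose of 1000 mg/kg and observed for behaviour for 14 days. Heart, liver, kidney and stomach then examined grossly and after H&E staining, compared with vehicle controls.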

Mus musculus [6] = test: Antiinflammatory activity against LPS-induced hippocampal neuroinflammatory Kunming mouse model assessed as reduction in GFAP level in hippocampus at 50 mg/kg, ip administered bid for 6 days by DAPI staining based microscopic method; assay type: functional, organism-based; conditions: time 6.0 day
[7] = Antioxidant activity assessed as DPPH radical scavenging activity incubated for 30 mins; assay type: functional
Summary of the method: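 Compound in ethanol at 2.5–40 μM final, mixed 1:1 with 700 μmol/L ethanolic DPPH; 30 min in the dark at room temperature, absorbance at 515 nm. Serotonin used as standard; EC50 from three independent experiments.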

[8] = Toxicity in LPS-induced hippocampal neuroinflammatory Kunming mouse model assessed as behavioral changes at 50 mg/kg, ip administered bid for 6 days […]; assay type: organism-based; conditions: in vivo, 144 h, time 6 day
Summary of the method: (§3)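 Male Kunming mice (8 weeks, 20–25 g, n = 10/group) were anaesthetised with i.p. chloral hydrate, then given LPS (3 μL of 10 mg/mL) into the lateral ventricle at 0.5 μL/min; sham mice received 3 μL saline. Compound was then given i.p. at 50 mg/kg in saline with 1% methyl cellulose for six consecutive days. Behaviour and deaths were recorded, and hippocampal slices were Nissl-stained.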

BV-2 [9] = test: Antiinflammatory activity against LPS-induced mouse BV-2 cells assessed as decrease in iba-1 protein expression at 20 uM after 24 hrs by DAPI staining based confocal laser microscopic method; assay type: functional, cell-based
Summary of the method: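 Cells on glass slides with compound at 20 μM final for 24 h: C6 with LPS 10 μg/mL stained for GFAP, BV2 with LPS 1 μg/mL stained for Iba-1. Fixed in 4% paraformaldehyde, blocked in 1% BSA/0.3% Triton X-100, primary antibody 1:100 overnight at 4 °C, secondary 1:200, DAPI mount, confocal imaging. Intensity given as % of LPS group, n = 3.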

[10] = Toxicity in LPS-induced hippocampal neuroinflammatory Kunming mouse model assessed as death at 50 mg/kg, ip administered bid for 6 days […]; assay type: organism-based; conditions: in vivo, 144 h, time 6 day; summary of the method: as §3
[11] = biological target: Prostaglandin G/H synthase 2 (Homo sapiens) (UniProt P35354); test: Inhibition of human COX2 assessed as reduction in PGF2alpha formation using arachidonic acid as substrate incubated for 10 mins by ELISA
[12] = Toxicity in Kunming mouse assessed as changes in stomach at 1000 mg/kg, po after 14 days; assay type: organism-based; conditions: in vivo, 336 h, time 14 day; summary of the method: as §2
BV-2 [13] = test: Inhibition of LPS-induced TNFalpha production in mouse BV-2 cells after 24 hrs by ELISA; assay type: functional, cell-based; conditions: dose 10-40 µM; summary of the method: as §1
C6 [14] = test: Inhibition of LPS-induced NO production in rat C6 cells incubated for 24 hrs by Griess reagent based assay; assay type: functional, cell-based; conditions: C6, 24 h
Summary of the method: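 C6 cells at 5×10^5 cells/mL, LPS 10 μg/mL plus compound at 2.5–40 μM final for 24 h. Nitrite measured with Griess reagent at 540 nm against a NaNO2 standard; IC50 from three repeats.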

C6 [15] = test: Inhibition of LPS-induced TNFalpha production in rat C6 cells after 24 hrs by ELISA; assay type: functional, cell-based; conditions: dose 10-40 µM
Summary of the method: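 C6 cells at 5×10^5 cells/mL stimulated with LPS 10 μg/mL; compound at 10, 20 or 40 μM final for 24 h. Supernatant TNF-α measured by sandwich ELISA at 450 nm; at least three independent experiments.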

BV-2 [16] = test: Antiinflammatory activity against LPS-induced mouse BV-2 cells assessed as decrease in COX2 protein expression after 24 hrs by Western blot analysis; assay type: functional, cell-based; conditions: BV-2, 24 h
Summary of the method: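 BV2 cells in DMEM with 10% FBS; LPS 1 μg/mL plus compound at 10, 20 or 40 μM final for 24 h. Lysates in RIPA with 1 mM PMSF; 30 μg protein on 8% SDS-PAGE and blotted for iNOS and COX-2, GAPDH as reference; ECL detection and densitometry; at least three independent experiments.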

Sequence of Prostaglandin G/H synthase 2 (Homo sapiens) (P35354 whole entry, looked up): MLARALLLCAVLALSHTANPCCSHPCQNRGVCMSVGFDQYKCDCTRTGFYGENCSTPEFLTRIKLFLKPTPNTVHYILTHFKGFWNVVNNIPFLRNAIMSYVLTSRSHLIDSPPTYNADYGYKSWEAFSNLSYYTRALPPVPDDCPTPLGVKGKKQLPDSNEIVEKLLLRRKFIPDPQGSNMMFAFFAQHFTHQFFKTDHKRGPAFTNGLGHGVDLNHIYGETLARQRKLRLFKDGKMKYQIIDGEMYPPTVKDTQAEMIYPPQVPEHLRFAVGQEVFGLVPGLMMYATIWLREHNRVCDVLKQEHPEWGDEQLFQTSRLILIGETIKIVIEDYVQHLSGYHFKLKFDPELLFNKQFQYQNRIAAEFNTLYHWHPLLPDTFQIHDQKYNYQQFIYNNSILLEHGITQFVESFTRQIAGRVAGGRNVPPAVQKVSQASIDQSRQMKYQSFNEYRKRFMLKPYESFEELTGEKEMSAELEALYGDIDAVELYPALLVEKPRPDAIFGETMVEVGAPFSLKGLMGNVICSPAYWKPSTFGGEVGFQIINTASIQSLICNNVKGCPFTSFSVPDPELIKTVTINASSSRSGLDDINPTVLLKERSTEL

SMILES	Activity (BV-2 [1])	Activity (C6 [2])	Activity (Mus musculus [3])	Activity (Mus musculus [4])	Activity [5]	Activity (Mus musculus [6])	EC50 [7]	Activity [8]	Activity (BV-2 [9])	Activity [10]	IC50 [11]	Activity [12]	inhibition (BV-2 [13])	IC50 (C6 [14])	inhibition (C6 [15])	IC50 (BV-2 [16])
Cc1ccc(C(=O)NCCc2c[nH]c3ccccc23)c(O)c1	Active	29%	Active	Active	Non-Toxic	Active	25.2 µM	Non-Toxic	Active	Non-Toxic	4.16 µM	Non-Toxic	Dose-dependent effect	7.48 µM	Dose-dependent effect	> 40 µM
O=C(NCCc1c[nH]c2ccc(O)cc12)c1ccccc1Nc1ccccc1	Active	95%	–	–	Non-Toxic	Active	3.82 µM	Non-Toxic	Active	Non-Toxic	0.5 µM	Non-Toxic	–	6.73 µM	Dose-dependent effect	–
